# Screens as filed in PubChem BioAssay.
# In the library only some 5.8% were active in any assay of this set; here they are far more common.
# IDH1 R132H inh: inhibitors of human IDH1 R132H; O75874; IDH1 R132H reductase, diaphorase/resazurin fluorescence, 60 min; inhibition, % at 10 µM; 70,000 compounds, 0.18% hits; in the data active means inhibition above about 34%; inconclusive means no clear call, values can overlap the other calls; inactive means below about 11%;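 further: 0% = DMSO and 100% = no enzyme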
# Target sequence (O75874 whole entry R132H): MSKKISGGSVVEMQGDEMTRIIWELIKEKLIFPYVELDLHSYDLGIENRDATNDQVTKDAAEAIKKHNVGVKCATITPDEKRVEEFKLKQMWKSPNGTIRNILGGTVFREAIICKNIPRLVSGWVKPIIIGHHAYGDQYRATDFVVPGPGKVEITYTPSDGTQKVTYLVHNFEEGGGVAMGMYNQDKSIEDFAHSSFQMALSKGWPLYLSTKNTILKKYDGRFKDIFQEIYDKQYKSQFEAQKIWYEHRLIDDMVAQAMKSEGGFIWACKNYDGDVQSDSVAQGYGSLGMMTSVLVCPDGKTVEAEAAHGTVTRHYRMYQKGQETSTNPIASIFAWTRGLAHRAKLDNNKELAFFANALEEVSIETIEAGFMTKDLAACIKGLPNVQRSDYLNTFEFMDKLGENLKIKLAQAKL
# Pf Dd2 growth: blocks growth of Plasmodium falciparum Dd2 parasites; P. falciparum Dd2 growth, SYBR Green, 72 h; hits give low values; 94,000 compounds, 2.3% hits; activity change, % at 10 µM; in the data active means activity change below about -80%; inconclusive means no clear call, values can overlap the other calls
# T cruzi growth-1: blocks T. cruzi growth in NIH3T3 culture; T. cruzi beta-gal in NIH3T3, GalScreen luminescence, 90 h; inhibition, % at 8.34 µM; 77,000 compounds, 5.9% hits; AID 624255;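 active means mean inhibition above about 93%, with at least 55% of replicates each passing it, limit read from the data, passing the limit was not always enough; inconclusive means only one of those two conditions holds; inactive means neither condition holds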
# GASC1 inh: KDM4C (human) demethylase inhibition; Q9H3R0; GST-KDM4C 2-372, H3K9me3 peptide, LANCE TR-FRET; inhibition, % at 12.5 µM; 96,000 compounds, 0.15% hits;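 active means mean replicate inhibition above about 25%, with at least 55% of replicates also reaching it, limit read from the data, passing the limit was not always enough; inconclusive means only one of those two conditions met; inactive means neither condition met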
#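 material = GST-tagged GASC-1 (JMJD2C) catalytic fragment, aa 2-372 | amount = enzyme final amount 10 nM | medium = HEPES buffer, pH 7.5, plus ascorbate | also added = H3K9me3 peptide substrate, Fe(II), 2-oxoglutarate | dosing = single dose | times = 30 min demethylation and 1 h detection at room temperature | detection = LANCE TR-FRET | read-out basis = Fall in 671/618 emission ratio as inhibition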
# T cruzi growth-2: blocks T. cruzi growth in NIH3T3 host cells. shares compounds with T cruzi growth-1. T. cruzi beta-gal in NIH3T3, GalScreen luminescence, 90 h. inhibition, % at 8.35 µM. 5,600 compounds, 72% hits;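 active means mean replicate inhibition above about 95% and at least 55% of replicates individually reaching it, limit read from the data; inconclusive means only one of the two criteria is met; inactive means neither criterion is met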
# T cruzi growth-3: inhibitors of T. cruzi proliferation; 5,600 compounds, 21% hits; inhibition, % at 2.09 µM; T. cruzi beta-gal in NIH3T3, GalScreen luminescence, 90 h; shares compounds with T cruzi growth-1;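 active means mean inhibition above about 95%, with at least 55% of replicates also reaching it, limit read from the data; inconclusive means meets just one of the two conditions; inactive means meets neither condition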;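 further: plate controls were neutral control median for no effect and positive control median for full effect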
# 3T3 cytotox: kills mouse NIH/3T3 fibroblasts | shares compounds with T cruzi growth-1 | NIH/3T3 viability, CellTiter-Glo ATP luminescence, 90 h | cytotoxicity (signal decrease), % at 8.35 µM | 5,600 compounds, 14% hits | AID 651742;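 active means mean signal decrease across replicates above about 35% based on untreated-well scatter, with enough replicates individually passing, limit read from the data; inconclusive means no rule stated though some were filed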;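 further: 0% = median of neutral control wells and 100% = median of positive control wells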
# NIH3T3 tox 2: cytotoxicity in mouse NIH/3T3 fibroblasts; NIH/3T3 viability, CellTiter-Glo ATP luminescence, 90 h; shares compounds with T cruzi growth-1; 5,600 compounds, 56% hits; inhibition, % at 24.9 µM;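 active means mean loss of cell viability signal at or above a set limit, and enough replicates individually reaching it; inconclusive means meets only the mean limit or only the replicate share; inactive means meets neither condition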;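 further: 0% = median of neutral control wells and 100% = median of positive control wells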
# * = called active by the depositor; u = inconclusive; x = no result given.
SMILES,IDH1 R132H inh,Pf Dd2 growth,T cruzi growth-1,GASC1 inh,T cruzi growth-2,T cruzi growth-3,3T3 cytotox,NIH3T3 tox 2
CCCNC(=O)N1[C@H](CN(C)C(C)=O)[C@H](c2ccc(C3=CCCC3)cc2)[C@@H]1CO,x,6,u,3,-4,0,2,3
COc1ccc2c(c1)c(/C=C/c1nc3ccc(I)cc3c(=O)n1CCCO)c(C)n2C,0,x,x,x,x,x,x,x
Cc1noc(C)c1NC(=O)Nc1ccc2c(c1)C(=O)N(C)[C@H]1CC[C@@H](CC(=O)N[C@H]3CCN(Cc4ccccc4)C3)O[C@H]1CO2,x,2,117*,1,88,43,-5,-14
C[C@@H]1CN([C@@H](C)CO)S(=O)(=O)c2ccc(C#Cc3cccc(F)c3)cc2O[C@@H]1CN(C)S(=O)(=O)c1cn(C)cn1,-3,-17,94,0,x,x,x,x
Cc1ccc(S(=O)(=O)N(C)C[C@H]2OCCCC[C@H](C)Oc3ccc(NS(=O)(=O)c4ccc(Cl)cc4)cc3C(=O)N([C@@H](C)CO)C[C@@H]2C)cc1,2,-59,93*,1,109*,107*,-31,-29
CO[C@H](CN(C)C(=O)C1CC1)[C@H](C)CN(C(=O)Nc1ccc(C(F)(F)F)cc1)[C@H](C)CO,0,17,111*,-2,35,-13,1,25*
COc1ccc(S(=O)(=O)Nc2ccc3c(c2)C(=O)N([C@@H](C)CO)C[C@H](C)[C@H](CN(C)Cc2ccc(-c4ccccc4)cc2)O3)cc1,0,9,u,-2,103*,19,11,88*
C[C@H](O)C#Cc1ccc([C@H]2[C@@H](CO)N3CCCCN(C(=O)Nc4ccccc4)C[C@H]23)cc1,x,-20,109*,0,37,7,-22,-4
C[C@@H]1CN([C@@H](C)CO)C(=O)c2cc(NC(=O)Cc3cn(C)c4ccccc34)ccc2O[C@H]1CN(C)S(=O)(=O)c1cccs1,x,-32,54,8,x,x,x,x
O=C(CNS(=O)(=O)c1ccccc1)Nc1cccc(F)c1,0,x,x,x,x,x,x,x
CCn1c(SCC(=O)Nc2cccc3ccccc23)nnc1-c1ccc(Cl)c(Cl)c1,0,x,x,x,x,x,x,x
Cc1nnc(SCC(=O)Nc2cccc([N+](=O)[O-])c2)s1,0,x,x,x,x,x,x,x
C[C@H](CO)N1C[C@H](C)[C@@H](CN(C)S(=O)(=O)c2cn(C)cn2)OCc2ccccc2-c2c(n(C)c3ccccc23)C1=O,x,-20,107*,-1,97*,4,27,99*
COc1ccc(C#Cc2cnc3c(c2)C(=O)N([C@H](C)CO)C[C@H](C)[C@H](CN(C)C)O3)cc1,2,-59,101*,22,80,25,12,65*
CCCN1C[C@@H](C)[C@H](OC)CN(C)C(=O)c2cc(NC(=O)Nc3cccc(OC)c3)ccc2OC[C@H]1C,0,x,102*,x,110*,75,-2,54*
O=C(CSc1nnc(-c2ccccc2)n1-c1ccccc1)Nc1ccc(C(F)(F)F)cc1,1,x,x,x,x,x,x,x
C[C@@H]1CN([C@H](C)CO)C(=O)c2cc(NC(=O)C3CCCCC3)ccc2O[C@@H](C)CCCCO[C@@H]1CN(C)Cc1ccncc1,3,-22,105*,3,56,11,-13,-6
CN(C)C(=O)[C@H]1[C@H](CO)[C@H]2Cn3c(ccc(-c4ccccc4)c3=O)[C@@H]1N2CC1CCCC1,x,0,u,0,85,26,5,u
O=C(NCc1ccc(F)cc1)[C@@H]1[C@@H](CO)[C@@H]2Cn3c(cccc3=O)[C@H]1N2,x,8,u,-3,-31,-25,-19,-13
Cc1[nH]c(=S)[nH]c(=O)c1Cc1ccc(C(=O)O)o1,3,x,x,x,x,x,x,x
CC(NS(=O)(=O)c1cc(Cl)ccc1Cl)C(=O)Nc1cccc([N+](=O)[O-])c1 (centres undefined),0,x,x,x,x,x,x,x
Cc1noc(C)c1S(=O)(=O)Nc1ccc2c(c1)C(=O)N([C@@H](C)CO)C[C@H](C)[C@@H](CN(C)C(=O)Nc1ccc(C(F)(F)F)cc1)OCCCC[C@H](C)O2,3,-77,125*,0,95*,111*,5,63*
Cc1ccc(S(=O)(=O)Nc2ccc3c(c2)C(=O)N([C@@H](C)CO)C[C@H](C)[C@H](CN(C)S(=O)(=O)c2ccc(F)cc2)OCCCC[C@@H](C)O3)cc1,-10,-67,u,0,105*,77,20,32*
C[C@H](CO)N1C[C@H](C)[C@@H](CN(C)C(=O)Nc2ccc(C(F)(F)F)cc2)OCCCC[C@H](C)Oc2ccc(NS(=O)(=O)c3ccc(Cl)cc3)cc2C1=O,6,-75,92,-2,x,x,x,x
COc1ccc(S(=O)(=O)N(C)C[C@H]2OCCCC[C@@H](C)Oc3ccc(NC(=O)Nc4ccccc4)cc3C(=O)N([C@H](C)CO)C[C@@H]2C)cc1,x,-9,-53,0,x,x,x,x
SMILES,IDH1 R132H inh,Pf Dd2 growth,T cruzi growth-1,GASC1 inh,T cruzi growth-2,T cruzi growth-3,3T3 cytotox,NIH3T3 tox 2
CC(Oc1ccc(F)cc1)C(=O)Nc1sc2c(c1C(N)=O)CCCC2 (centres undefined),1,x,x,x,x,x,x,x
COc1ccc(S(=O)(=O)N(C)C[C@@H]2OCCCC[C@H](C)Oc3ccc(NS(=O)(=O)c4ccc(C)cc4)cc3C(=O)N([C@@H](C)CO)C[C@H]2C)cc1,-1,-56,31,0,x,x,x,x
Cc1ccc(-c2ccc3c(c2)O[C@@H](CN(C)S(C)(=O)=O)[C@H](C)CN([C@H](C)CO)S3(=O)=O)cc1,0,-44,102*,-2,4,-31,20,72*
CCC(=O)N(C)C[C@H]1Oc2cc(C#CCC3CCCC3)ccc2S(=O)(=O)N([C@H](C)CO)C[C@H]1C,0,-59,116*,0,98*,55,44*,103*
O=C(C[C@H]1CC[C@@H]2[C@H](COC[C@H](O)CN2C(=O)Nc2ccc(Cl)c(Cl)c2)O1)NCc1ccc(Cl)cc1,x,-2,111*,-1,108*,13,u,89*
Cc1ccccc1-c1nnc(SCC(=O)Nc2ccc(Oc3ccccc3)cc2)n1C,0,x,x,x,x,x,x,x
